Experimental data reported in ChEMBL document CHEMBL1250546, “Synthesis of non-purine analogs of 6-aryl-9-benzylpurines, and their antimycobacterial activities. Compounds modified in the imidazole ring” (Bioorg Med Chem, 2010).
≈ marks a conversion by molar mass, not a printed value.

Tests used:
[1] = test system: Mycobacterium tuberculosis; test: Antibacterial activity against Mycobacterium tuberculosis H37Rv ATCC 27294 after 7 days by microplate alamar blue assay; type: functional; details: H37Rv ATCC 27294, 168 h
Summary of the method: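 Microplate alamar blue assay in 7H12 medium against M. tuberculosis H37Rv ATCC 27294 and against rifampicin-, isoniazid-, streptomycin- and kanamycin-resistant Mtb strains. Bacteria were incubated with test samples for 7 days, then fluorescence was read. MIC is the lowest concentration giving at least a 90% fluorescence reduction relative to untreated controls.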

Vero = test: Cytotoxicity against african green monkey Vero cells; type: cell-based; details: Chlorocebus sabaeus
Summary of the method: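 Mammalian-cell toxicity was measured in VERO cells and expressed as EC₅₀.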

[2] = Selectivity index, ratio of EC50 for african green monkey Vero cells to MIC for Mycobacterium tuberculosis H37Rv ATCC 27294; type: functional
Staphylococcus aureus = test: Antibacterial activity against Staphylococcus aureus; type: functional
Escherichia coli = test: Antibacterial activity against Escherichia coli; type: functional
[3] = test system: Mycobacterium tuberculosis; test: Antibacterial activity against Mycobacterium tuberculosis; type: functional

SMILES | MIC [1] | EC50 (Vero) | Selectivity Index [2] | MIC (Staphylococcus aureus) | MIC (Escherichia coli) | MIC [3]
COc1ccc(Cn2nnc3c(-c4ccco4)ncnc32)cc1 | 2.4 µM (≈ 0.738 µg/mL) | > 130 µM | >54 | > 32 µg/mL | > 90 µg/mL | –
COc1ccc(Cn2ncc3c(-c4ccco4)ncnc32)cc1 | 3.6 µM (≈ 1.1 µg/mL) | > 327 µM | >91 | > 32 µg/mL | > 90 µg/mL | –
COc1ccc(Cn2ccc3c(-c4ccco4)ncnc32)cc1 | 0.16 µM (≈ 0.0489 µg/mL) | > 131 µM | >756 | > 32 µg/mL | > 90 µg/mL | –
COc1ccc(Cn2ccc3c(-c4cccs4)ncnc32)cc1 | 0.35 µM (≈ 0.112 µg/mL) | 40 µM | 114 | – | – | –
COc1ccc(Cn2ccc3c(-c4ccco4)nc(Cl)nc32)cc1 | 0.08 µM (≈ 0.0272 µg/mL) | 85 µM | 1063 | > 32 µg/mL | > 90 µg/mL | –
COc1ccc(Cn2ccc3c(-c4cccs4)nc(Cl)nc32)cc1 | 0.11 µM (≈ 0.0391 µg/mL) | 76 µM | 691 | – | – | –
COc1ccc(Cn2ccc3c(-c4ccco4)nc(OC)nc32)cc1 | 0.22 µM (≈ 0.0738 µg/mL) | 45 µM | 205 | – | – | –
COc1ccc(C(=O)c2cn(C)c3c(-c4ccco4)ncnc23)cc1 | 192 µM (≈ 64 µg/mL) | – | – | > 32 µg/mL | > 90 µg/mL | –
COc1ccc(C(=O)c2c[nH]c3c(-c4ccco4)ncnc23)cc1 | > 300 µM | – | – | > 32 µg/mL | > 90 µg/mL | –
COc1ccc(Cc2cn(C)c3c(-c4ccco4)ncnc23)cc1 | 97 µM (≈ 31 µg/mL) | – | – | > 32 µg/mL | > 90 µg/mL | –
COc1ccc(Cn2cnc3c(-c4cccs4)nc(Cl)nc32)cc1 | – | – | – | – | – | 0.78 µg/mL (≈ 2.19 µM)
COc1ccc(Cn2cnc3c(-c4ccco4)ncnc32)cc1 | 2.1 µM (≈ 0.643 µg/mL) | > 206 µM | >98 | – | – | 1.65 µg/mL (≈ 5.39 µM)
COc1ccc(Cn2cnc3c(-c4ccco4)nc(Cl)nc32)cc1 | 0.36 µM (≈ 0.123 µg/mL) | > 117 µM | >325 | – | – | 0.39 µg/mL (≈ 1.14 µM)
CO[C@H]1/C=C/O[C@@]2(C)Oc3c(C)c(O)c4c(O)c(c(/C=N/N5CCN(C)CC5)c(O)c4c3C2=O)NC(=O)/C(C)=C\C=C\[C@H](C)[C@H](O)[C@@H](C)[C@@H](O)[C@@H](C)[C@H](OC(C)=O)[C@@H]1C [RIFAMPIN] | – | – | – | – | – | 0.25 µg/mL (≈ 0.304 µM)
